Tests used:
[1] = biological target: tissue plasminogen activator (Homo sapiens, UniProt P00750); experiment: Cleavage by purified tissue plasminogen activator; assay type: in vitro ADME; conditions: 5 μM Cy5-labeled peptide, 50 nM enzyme, 2 h, Tricine gel, UVP software
How it was run: (§1)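 Commercial active purified enzymes were each used at 50 nM with 5 μM Cy5-labeled test peptide in the manufacturer's recommended buffer. The figure legend gives 2 h; the methods text gives 4 h. Samples were boiled 1 min in Tricine sample buffer, run on 10–20% Tricine gels and imaged (ex 628 ± 20 nm, em >700 nm). Percent cleaved versus uncleaved was quantitated from gel fluorescence.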

Tumor uptake = assay type: in vivo; conditions: nude, mouse, tumor (MDA-MB-435 M4A4 xenograft), iv, 10 nmol
How it was run: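 After imaging, mice were euthanized with isoflurane. 30 mg of each tissue was homogenized in 100 μl Tris pH 7.6 with 1% SDS, heated to 85 °C for 10 min, microwaved 10 s and spun at 20,500 × g for 15 min, then imaged. Tissue-specific spiked standards calibrated fluorescence. SUV = tissue peptide molality ÷ injected dose (mol/kg body weight). Values are means ± S.D.; two-tailed t tests.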

pancreatic elastase = pancreatic elastase (Sus scrofa, UniProt P00772); experiment: Cleavage by pancreatic elastase; assay type: in vitro ADME, porcine; conditions: 5 μM Cy5-labeled peptide, pancreatic elastase (ELA-1), gel
How it was run: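 5 μM Cy5-labeled test peptide was exposed to pancreatic elastase (ELA-1), with or without 60 μM α1-antitrypsin. Neutrophil/leukocyte elastase (two sources) and tumor extract (2.0 to 0.25%) were tested in parallel. Cleavage was read from fluorescent Tricine gel electrophoresis.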

factor Xa = factor Xa (Homo sapiens, UniProt P00742); experiment: Cleavage by purified factor Xa; assay type: in vitro ADME; conditions: 5 μM Cy5-labeled peptide, 50 nM enzyme, 2 h, Tricine gel, UVP software
How it was run: as §1

[2] = biological target: urokinase plasminogen activator (Homo sapiens, UniProt P00749); experiment: Cleavage by purified urokinase plasminogen activator; assay type: in vitro ADME
How it was run: as §1

legumain [3] = biological target: legumain (Homo sapiens, UniProt Q99538); experiment: Cleavage by purified legumain; assay type: in vitro ADME; conditions: purified enzyme; data not shown
MMP-13 [4] = biological target: MMP-13 (Homo sapiens, UniProt P45452); experiment: Cleavage by purified MMP-13; assay type: in vitro ADME; conditions: purified enzyme; data not shown
[5] = Tumor standardized uptake value; assay type: in vivo; conditions: PyMT, mouse, iv, 10 nmol
factor VIIa = experiment: Cleavage by purified factor VIIa; assay type: in vitro ADME; conditions: human
How it was run: as §1

MMP-2 = MMP-2 (Homo sapiens, UniProt P08253); experiment: Cleavage by purified MMP-2; assay type: in vitro ADME; conditions: 5 μM Cy5-labeled peptide, 50 nM enzyme, 2 h, Tricine gel, UVP software
How it was run: as §1

leukocyte elastase = leukocyte elastase (Homo sapiens, UniProt P08246); experiment: Cleavage by leukocyte elastase; assay type: in vitro ADME; conditions: 5 μM Cy5-labeled peptide, leukocyte elastase (ELA-2 from a different source), gel
How it was run: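 Commercial active-form purified enzyme at 50 nm was incubated with 5 μm Cy5-labeled peptide in the manufacturer's recommended buffer. Samples were mixed with Tricine sample buffer, boiled 1 min, and resolved on 10–20% Tricine acrylamide gels. Gels were imaged quantitatively at excitation 628 ± 20 nm and emission >700 nm, and the percentage of cleaved versus uncleaved peptide was quantified.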

cathepsin H = experiment: Cleavage by purified cathepsin H; assay type: in vitro ADME; conditions: human
How it was run: as §1

cathepsin L = cathepsin L (Homo sapiens, UniProt P07711); experiment: Cleavage by purified cathepsin L; assay type: in vitro ADME; conditions: 5 μM Cy5-labeled peptide, 50 nM enzyme, 2 h, Tricine gel, UVP software
How it was run: as §1

MMP-9 = MMP-9 (Homo sapiens, UniProt P14780); experiment: Cleavage by purified MMP-9; assay type: in vitro ADME; conditions: 5 μM Cy5-labeled peptide, 50 nM enzyme, 2 h, Tricine gel, UVP software
How it was run: as §1

factor XIa = factor XIa (Homo sapiens, UniProt P03951); experiment: Cleavage by purified factor XIa; assay type: in vitro ADME; conditions: 5 μM Cy5-labeled peptide, 50 nM enzyme, 2 h, Tricine gel, UVP software
How it was run: as §1

factor IXa = factor IXa (Homo sapiens, UniProt P00740); experiment: Cleavage by purified factor IXa; assay type: in vitro ADME; conditions: 5 μM Cy5-labeled peptide, 50 nM enzyme, 2 h, Tricine gel, UVP software
How it was run: as §1

MMP12 = MMP12 (Homo sapiens, UniProt P39900); experiment: Cleavage by purified MMP12; assay type: in vitro ADME; conditions: purified enzyme; at times only visible upon gel overexposure
thrombin = thrombin (Homo sapiens, UniProt P00734); experiment: Cleavage by purified thrombin; assay type: in vitro ADME; conditions: 5 μM Cy5-labeled peptide, 50 nM enzyme, 2 h, Tricine gel, UVP software
How it was run: as §1

cathepsin B = cathepsin B (Homo sapiens, UniProt P07858); experiment: Cleavage by purified cathepsin B; assay type: in vitro ADME; conditions: 5 μM Cy5-labeled peptide, 50 nM enzyme, 2 h, Tricine gel, UVP software
How it was run: as §1

kallikrein 5 = kallikrein 5 (Homo sapiens, UniProt Q9Y337); experiment: Cleavage by purified kallikrein 5; assay type: in vitro ADME; conditions: 5 μM Cy5-labeled peptide, 50 nM enzyme, 2 h, Tricine gel, UVP software
How it was run: as §1

factor XIIa = factor XIIa (Homo sapiens, UniProt P00748); experiment: Cleavage by purified factor XIIa; assay type: in vitro ADME; conditions: 5 μM Cy5-labeled peptide, 50 nM enzyme, 2 h, Tricine gel, UVP software
How it was run: as §1

PyMT mammary tumors = experiment: Fluorescence imaging contrast in PyMT tumor-bearing mice; assay type: in vivo, mouse; conditions: live mice, 100 μl of 100 μM Cy5-labeled ACPP, imaged 6 h post injection
How it was run: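 PyMT transgenic mice bearing spontaneous mammary tumors were anesthetized with ketamine 80 mg/kg plus midazolam 5 mg/kg (1:1) and weighed. They were injected via the tail vein with Cy5 peptide: free peptide 100 μl of 100 μM (10 nmol) or albumin-reactive peptide 100 μl of 30 μM (3 nmol). Maestro imaging (ex 640 ± 24 nm, em >700 nm) was done at 6 h or 48 h, comparing tumor with adjacent normal tissue.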

MMP-14 = experiment: Cleavage by purified MMP-14; assay type: in vitro ADME
How it was run: as §1

[6] = Cleavage of ACPP by PyMT tumor cystic fluid; assay type: in vitro ADME, mouse; conditions: 5 μM Cy5-labeled peptide, 2% cystic fluid from PyMT tumors, 2 h, 37 °C, gel
How it was run: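 Cystic fluid was aspirated with a 28-gauge syringe from surgically exposed fluid-filled mammary tumor nodules of PyMT mice. 5 μM Cy5 peptide in PBS with 1 μM ZnCl2 was digested with cystic fluid (2%) at 37 °C. Aliquots were taken from 20 min to 18 h, with 2 h reported. Protease inhibitors (e.g. Ca-DTPA, TPEN, aprotinin, E-64, leupeptin, pepstatin A) were used at manufacturers' recommended concentrations. Read-out was gel fluorescence.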

MMP-8 [7] = biological target: MMP-8 (Homo sapiens, UniProt P22894); experiment: Cleavage by purified MMP-8; assay type: in vitro ADME; conditions: purified enzyme; data not shown
matriptase [8] = biological target: matriptase (Homo sapiens, UniProt Q9Y5Y6); experiment: Cleavage by purified matriptase; assay type: in vitro ADME; conditions: purified enzyme; data not shown
neutrophil elastase = experiment: 50 nM enzyme in the manufacturer's recommended buffer; conditions: up to 4 h
plasmin [9] = experiment: 50 nM plasmin; conditions: human recombinant, 37 °C, up to 2 h
[10] = tested on: prostate-specific antigen; experiment: prostate-specific antigen; conditions: up to 2 h
hepsin = experiment: hepsin; conditions: up to 2 h
MMP-8 [11] = experiment: MMP-8
MMP-13 [12] = experiment: MMP-13
matriptase [13] = experiment: matriptase
legumain [14] = experiment: legumain
enterokinase = experiment: enterokinase; conditions: up to 2 h
[15] = Effect of inhibitors on cleavage of RLQLKL ACPP by PyMT tumor cystic fluid; assay type: biochemical, mouse; conditions: 5 μM Cy5-labeled RLQLKL ACPP, 2% cystic fluid, 2 h; 5 mM Ca-DTPA, 50 μM TPEN, 18 μM SB3CT, 50 nM GM6001, 0.26 μM prinomastat, 150 nM aprotinin, 100 μM leupeptin, 60 μM α1-antitrypsin; gel
How it was run: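 Cystic fluid was aspirated by syringe from surgically exposed fluid-filled mammary tumor nodules of PyMT mice. The 5 μm Cy5 peptide was incubated at 37 °C for 2 h in PBS with 1 μm ZnCl2. Inhibitors were used at manufacturer-recommended concentrations, including 10 μm E-64, 1 μm pepstatin A, protease inhibitor mixture III (1:1000) and mixture III plus DTPA. Cleavage was read by Tricine gel electrophoresis and Cy5 fluorescence imaging.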

plasmin [16] = biological target: plasmin (Homo sapiens, UniProt P00747); experiment: Effect of inhibitor on plasmin cleavage of RLQLKL ACPP; assay type: biochemical; conditions: 5 μM Cy5-labeled RLQLKL ACPP, gel
[17] = Effect of inhibitors on cleavage of RLQLKL ACPP by tumor extract; assay type: biochemical, mouse; conditions: 5 μM Cy5-labeled RLQLKL ACPP, tumor extract 2.0 to 0.25%; 60 μM α1-antitrypsin; gel
How it was run: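 Fresh tumor tissue was gently homogenized in PBS on ice and spun at 14,000 × g for 1 min; the supernatant served as the extract. The 5 μm Cy5 peptide was digested at 37 °C in PBS containing 1 μm ZnCl2, with or without 60 μm α1-antitrypsin. Aliquots were taken from 20 min to 18 h, with the 2-h point reported. Cleavage was quantified by Tricine gel and fluorescence imaging.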

cathepsin L, sequence (P07711 114-333): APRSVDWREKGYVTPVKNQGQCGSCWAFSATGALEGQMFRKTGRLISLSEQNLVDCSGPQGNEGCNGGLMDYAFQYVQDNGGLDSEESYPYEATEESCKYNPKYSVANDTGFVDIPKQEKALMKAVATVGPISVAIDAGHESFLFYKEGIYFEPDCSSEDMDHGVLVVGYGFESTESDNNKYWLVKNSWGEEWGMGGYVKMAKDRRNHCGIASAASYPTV
pancreatic elastase, sequence (P00772 27-266): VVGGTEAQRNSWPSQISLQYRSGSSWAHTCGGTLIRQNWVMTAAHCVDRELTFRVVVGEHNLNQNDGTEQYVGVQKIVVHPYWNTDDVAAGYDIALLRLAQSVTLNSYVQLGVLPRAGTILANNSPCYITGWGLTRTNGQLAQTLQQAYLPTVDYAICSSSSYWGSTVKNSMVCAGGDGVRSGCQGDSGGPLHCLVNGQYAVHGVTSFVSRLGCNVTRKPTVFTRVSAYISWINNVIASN
matriptase (Homo sapiens, UniProt Q9Y5Y6), sequence (Q9Y5Y6 615-855 limits assumed, species assumed): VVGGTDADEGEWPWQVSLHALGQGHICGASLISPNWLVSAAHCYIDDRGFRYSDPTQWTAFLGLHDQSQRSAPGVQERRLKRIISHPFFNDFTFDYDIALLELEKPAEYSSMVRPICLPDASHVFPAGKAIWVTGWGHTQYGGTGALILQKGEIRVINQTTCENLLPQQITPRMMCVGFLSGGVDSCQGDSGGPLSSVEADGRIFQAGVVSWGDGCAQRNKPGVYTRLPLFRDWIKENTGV
factor XIa, sequence (P03951 388-625 limits assumed): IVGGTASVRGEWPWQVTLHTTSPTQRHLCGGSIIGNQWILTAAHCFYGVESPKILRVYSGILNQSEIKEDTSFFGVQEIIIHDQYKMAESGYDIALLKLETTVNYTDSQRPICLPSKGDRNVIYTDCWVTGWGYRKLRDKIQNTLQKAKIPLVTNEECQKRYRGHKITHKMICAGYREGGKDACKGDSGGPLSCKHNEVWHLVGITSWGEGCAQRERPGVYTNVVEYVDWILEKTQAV
factor XIa, sequence (P03951 19-387 partner limits assumed): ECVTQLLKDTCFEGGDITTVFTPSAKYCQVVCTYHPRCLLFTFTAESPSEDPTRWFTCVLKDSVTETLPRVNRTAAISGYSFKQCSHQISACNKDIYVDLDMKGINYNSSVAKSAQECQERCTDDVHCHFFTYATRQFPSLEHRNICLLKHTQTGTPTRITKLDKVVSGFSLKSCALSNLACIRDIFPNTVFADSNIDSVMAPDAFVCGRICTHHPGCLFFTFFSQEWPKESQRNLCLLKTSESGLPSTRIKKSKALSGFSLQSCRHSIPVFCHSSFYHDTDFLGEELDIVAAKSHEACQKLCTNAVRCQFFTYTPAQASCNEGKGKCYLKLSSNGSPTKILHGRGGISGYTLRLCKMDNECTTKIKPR
MMP-9, sequence (P14780 107-707 limits assumed): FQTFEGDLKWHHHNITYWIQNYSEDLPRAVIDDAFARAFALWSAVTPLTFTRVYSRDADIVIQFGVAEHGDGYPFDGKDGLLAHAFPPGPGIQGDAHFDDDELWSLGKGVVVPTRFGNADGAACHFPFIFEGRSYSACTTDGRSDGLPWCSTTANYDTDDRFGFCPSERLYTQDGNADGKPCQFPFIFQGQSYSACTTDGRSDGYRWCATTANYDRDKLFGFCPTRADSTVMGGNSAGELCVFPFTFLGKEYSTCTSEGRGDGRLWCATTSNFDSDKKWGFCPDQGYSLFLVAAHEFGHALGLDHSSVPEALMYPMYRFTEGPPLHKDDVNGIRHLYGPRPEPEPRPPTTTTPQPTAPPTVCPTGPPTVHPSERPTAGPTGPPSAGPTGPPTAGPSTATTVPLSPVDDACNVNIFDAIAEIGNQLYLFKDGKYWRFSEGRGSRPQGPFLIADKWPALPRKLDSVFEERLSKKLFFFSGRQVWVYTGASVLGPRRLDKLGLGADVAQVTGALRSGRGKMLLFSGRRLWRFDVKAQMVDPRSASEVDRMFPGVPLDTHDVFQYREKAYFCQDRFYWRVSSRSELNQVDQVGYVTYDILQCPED
MMP-8 (Homo sapiens, UniProt P22894), sequence (P22894 101-467, species assumed): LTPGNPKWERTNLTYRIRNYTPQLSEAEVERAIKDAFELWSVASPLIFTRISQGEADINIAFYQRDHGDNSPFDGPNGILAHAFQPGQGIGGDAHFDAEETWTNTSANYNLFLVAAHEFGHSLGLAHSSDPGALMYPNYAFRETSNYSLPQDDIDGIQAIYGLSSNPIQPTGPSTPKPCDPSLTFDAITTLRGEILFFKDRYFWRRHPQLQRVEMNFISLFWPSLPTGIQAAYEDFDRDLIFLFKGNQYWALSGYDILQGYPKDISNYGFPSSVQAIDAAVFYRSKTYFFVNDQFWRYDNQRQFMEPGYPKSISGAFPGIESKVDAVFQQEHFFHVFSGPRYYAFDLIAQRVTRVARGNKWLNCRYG
kallikrein 5, sequence (Q9Y337 67-293 limits assumed): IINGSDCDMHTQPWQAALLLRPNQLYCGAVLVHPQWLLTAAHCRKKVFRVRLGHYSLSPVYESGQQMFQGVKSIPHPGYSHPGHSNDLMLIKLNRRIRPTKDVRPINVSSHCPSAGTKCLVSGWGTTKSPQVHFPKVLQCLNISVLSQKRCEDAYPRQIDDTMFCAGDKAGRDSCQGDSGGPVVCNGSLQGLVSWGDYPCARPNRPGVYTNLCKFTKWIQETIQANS
MMP12, sequence (P39900 106-268 limits assumed): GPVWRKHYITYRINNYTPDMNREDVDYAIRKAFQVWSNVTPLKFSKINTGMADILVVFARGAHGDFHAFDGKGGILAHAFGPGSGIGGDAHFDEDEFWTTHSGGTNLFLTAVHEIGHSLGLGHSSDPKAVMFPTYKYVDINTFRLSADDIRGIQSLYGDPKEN
factor Xa, sequence (P00742 235-488 limits assumed): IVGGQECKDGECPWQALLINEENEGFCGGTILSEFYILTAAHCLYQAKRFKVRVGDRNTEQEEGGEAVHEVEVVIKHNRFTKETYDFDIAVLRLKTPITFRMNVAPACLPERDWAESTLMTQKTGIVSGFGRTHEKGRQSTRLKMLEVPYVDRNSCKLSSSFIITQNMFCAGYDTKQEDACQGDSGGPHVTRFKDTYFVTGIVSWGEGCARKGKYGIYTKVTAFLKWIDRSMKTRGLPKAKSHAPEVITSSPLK
factor Xa, sequence (P00742 41-179 partner limits assumed): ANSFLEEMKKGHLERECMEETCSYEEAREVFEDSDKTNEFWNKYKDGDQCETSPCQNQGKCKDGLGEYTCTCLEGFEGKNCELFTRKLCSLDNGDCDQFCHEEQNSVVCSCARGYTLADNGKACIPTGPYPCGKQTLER
legumain (Homo sapiens, UniProt Q99538), sequence (Q99538 18-323 limits assumed, species assumed): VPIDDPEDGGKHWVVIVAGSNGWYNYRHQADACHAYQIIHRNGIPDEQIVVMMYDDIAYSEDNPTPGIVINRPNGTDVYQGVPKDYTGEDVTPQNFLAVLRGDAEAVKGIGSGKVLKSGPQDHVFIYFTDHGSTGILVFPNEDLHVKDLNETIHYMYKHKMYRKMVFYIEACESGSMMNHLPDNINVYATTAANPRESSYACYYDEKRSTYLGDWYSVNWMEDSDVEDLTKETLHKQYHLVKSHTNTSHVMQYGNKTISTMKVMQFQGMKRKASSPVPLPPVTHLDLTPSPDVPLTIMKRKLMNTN
leukocyte elastase, sequence (P08246 30-267): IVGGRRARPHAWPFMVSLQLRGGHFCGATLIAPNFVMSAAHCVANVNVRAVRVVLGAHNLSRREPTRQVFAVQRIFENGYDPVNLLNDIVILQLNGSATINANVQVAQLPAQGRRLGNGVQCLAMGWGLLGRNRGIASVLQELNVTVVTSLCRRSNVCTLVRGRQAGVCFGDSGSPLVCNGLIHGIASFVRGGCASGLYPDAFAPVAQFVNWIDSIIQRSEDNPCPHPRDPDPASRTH
MMP-2, sequence (P08253 110-660): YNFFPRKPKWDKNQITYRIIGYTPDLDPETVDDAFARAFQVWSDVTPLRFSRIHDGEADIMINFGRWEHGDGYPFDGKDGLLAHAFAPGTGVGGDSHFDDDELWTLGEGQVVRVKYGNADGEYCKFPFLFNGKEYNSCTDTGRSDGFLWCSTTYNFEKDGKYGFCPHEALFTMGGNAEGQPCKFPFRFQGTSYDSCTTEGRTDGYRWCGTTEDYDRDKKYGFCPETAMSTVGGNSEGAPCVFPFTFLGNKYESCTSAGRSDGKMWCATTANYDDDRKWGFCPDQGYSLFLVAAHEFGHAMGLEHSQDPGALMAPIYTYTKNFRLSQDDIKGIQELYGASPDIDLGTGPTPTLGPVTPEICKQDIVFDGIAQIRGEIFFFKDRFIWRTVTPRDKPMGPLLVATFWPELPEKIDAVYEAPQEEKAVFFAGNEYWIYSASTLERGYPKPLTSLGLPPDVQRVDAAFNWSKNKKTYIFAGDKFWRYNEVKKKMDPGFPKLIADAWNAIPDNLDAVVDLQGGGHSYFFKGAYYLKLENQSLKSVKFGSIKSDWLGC
tissue plasminogen activator, sequence (P00750 36-562): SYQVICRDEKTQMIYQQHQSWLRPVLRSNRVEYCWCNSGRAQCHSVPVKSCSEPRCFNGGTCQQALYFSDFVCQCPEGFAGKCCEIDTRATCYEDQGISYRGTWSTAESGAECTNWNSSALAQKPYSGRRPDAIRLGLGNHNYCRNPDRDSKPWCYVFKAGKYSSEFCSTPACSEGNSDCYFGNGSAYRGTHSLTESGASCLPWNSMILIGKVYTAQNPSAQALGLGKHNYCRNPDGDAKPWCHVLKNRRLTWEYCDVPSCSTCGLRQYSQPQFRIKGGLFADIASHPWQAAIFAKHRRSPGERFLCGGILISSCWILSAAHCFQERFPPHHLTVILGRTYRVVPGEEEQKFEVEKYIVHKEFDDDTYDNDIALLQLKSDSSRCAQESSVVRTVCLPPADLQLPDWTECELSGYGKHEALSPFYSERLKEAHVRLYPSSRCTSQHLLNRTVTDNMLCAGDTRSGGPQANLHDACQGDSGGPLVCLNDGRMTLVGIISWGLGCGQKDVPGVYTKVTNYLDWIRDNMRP

Molecule: CC[N+]1=C(C=CC=CC=C2N(CCCCCC(=O)NCCN3C(=O)CC(SC[C@@H](NC(=O)[C@@H](CCCNC(=N)N)NC(=O)[C@@H](CCCNC(=N)N)NC(=O)[C@@H](CCCNC(=N)N)NC(=O)[C@@H](CCCNC(=N)N)NC(=O)[C@@H](CCCNC(=N)N)NC(=O)[C@@H](CCCNC(=N)N)NC(=O)[C@@H](CCCNC(=N)N)NC(=O)[C@@H](CCCNC(=N)N)NC(=O)[C@@H](CCCNC(=N)N)NC(=O)[C@H](CC(C)C)NC(=O)[C@H](CCCCN)NC(=O)[C@H](CC(C)C)NC(=O)[C@H](CCC(N)=O)NC(=O)[C@H](CC(C)C)NC(=O)[C@H](CCCNC(=N)N)NC(=O)CCCCCNC(=O)[C@@H](CCC(=O)O)NC(=O)[C@@H](CCC(=O)O)NC(=O)[C@@H](CCC(=O)O)NC(=O)[C@@H](CCC(=O)O)NC(=O)[C@@H](CCC(=O)O)NC(=O)[C@@H](CCC(=O)O)NC(=O)[C@@H](CCC(=O)O)NC(=O)[C@@H](CCC(=O)O)NC(=O)[C@H](N)CCC(=O)O)C(N)=O)C3=O)c3ccc(S(=O)(=O)O)cc3C2(C)C)C(C)(C)c2cc(S(=O)(=O)[O-])ccc21 (stereo partly drawn) [RLQLKL ACPP]
- percentage of cleavage by tissue plasminogen activator [1]: less than 3%
- SUV at 6 h (Tumor uptake): 0.7 ± 0.27 SUV
- cleavage by pancreatic elastase (in words) (pancreatic elastase): effectively cleaved
- percentage of cleavage by factor Xa (factor Xa): less than 3%
- percentage of cleavage by urokinase plasminogen activator ([2]; 5 μM Cy5-labeled peptide, 50 nM enzyme, 2 h, Tricine gel, UVP software): less than 3%
- cleavage by urokinase (in words) ([2]; purified enzyme, data not shown): no cleavage
- cleavage by legumain (in words) (legumain [3]): no cleavage
- cleavage by MMP-13 (in words) (MMP-13 [4]): no cleavage
- SUV at 6 h [5]: 0.39 ± 0.14 SUV
- metabolised at 2 h, 5 μM (factor VIIa): < 3%
- percentage of cleavage by MMP-2 (MMP-2): less than 3%
- cleavage by leukocyte elastase (in words) (leukocyte elastase): effectively cleaved
- metabolised at 2 h, 5 μM (cathepsin H): < 3%
- percentage of cleavage by cathepsin L (cathepsin L): less than 3%
- percentage of cleavage by MMP-9 (MMP-9): less than 3%
- percentage of cleavage by factor XIa (factor XIa): less than 3%
- percentage of cleavage by factor IXa (factor IXa): less than 3%
- cleavage by MMP12 (in words) (MMP12): minimal cleavage
- percentage of cleavage by thrombin (thrombin): less than 3%
- percentage of cleavage by cathepsin B (cathepsin B): less than 3%
- percentage of cleavage by kallikrein 5 (kallikrein 5): less than 3%
- percentage of cleavage by factor XIIa (factor XIIa): less than 3%
- skin uptake versus PLGLAG ACPP (in words) (PyMT mammary tumors): significantly less
- metabolised at 2 h, 5 μM (MMP-14): < 3%
- cleavage by cystic fluid (in words) [6]: similarly to tumor tissue extracts
- cleavage by MMP-8 (in words) (MMP-8 [7]): no cleavage
- cleavage by matriptase (in words) (matriptase [8]): no cleavage

Molecule: H2N-e9-(ahx)-RLQLK(Ac)L-r9-c-(Cy5)-NH2
- fragment found (neutrophil elastase): K(Ac)Lr9c-(Cy5), major
- not cleaved (plasmin [9]): not cleaved by plasmin (2 h)

Molecule: NH2-e9-(ahx)-RLQLKL-r9-c-(Cy5)-NH2
- not cleaved [10]: less than 3% cleavage
- not cleaved (hepsin): less than 3% cleavage
- not cleaved (MMP-8 [11]): no cleavage
- not cleaved (MMP-13 [12]): no cleavage
- not cleaved (matriptase [13]): no cleavage
- not cleaved (legumain [14]): no cleavage
- not cleaved (enterokinase): less than 3% cleavage

B1: serpin F2/α2-antiplasmin: plasmin-specific inhibitor (protein, UniProt P08697 40-491, looked up)
Alpha-2-antiplasmin: NQEQVSPLTLLKLGNQEPGGQTALKSPPGVCSRDPTPEQTHRLARAMMAFTADLFSLVAQTSTCPNLILSPLSVALALSHLALGAQNHTLQRLQQVLHAGSGPCLPHLLSRLCQDLGPGAFRLAARMYLQKGFPIKEDFLEQSEQLFGAKPVSLTGKQEDDLANINQWVKEATEGKIQEFLSGLPEDTVLLLLNAIHFQGFWRNKFDPSLTQRDSFHLDEQFTVPVEMMQARTYPLRWFLLEQPEIQVAHFPFKNNMSFVVLVPTHFEWNVSQVLANLSWDTLHPPLVWERPTKVRLPKLYLKHQMDLVATLSQLGLQELFQAPDLRGISEQSLVVSGVQHQSTLELSEVGVEAAAATSIAMSRMSLSSFSVNRPFLFFIFEDTTGLPLFVGSVRNPNPSAPRELKEQQDSPGNKDFLQSLKGFPRGDKLFGPDLKLVPPMEEDYPQFGSPK
- inhibition of cystic fluid cleavage of RLQLKL ACPP (in words) [15]: did not inhibit
- inhibition of plasmin cleavage of RLQLKL ACPP (in words) (plasmin [16]): did inhibit
- inhibition of tumor extract cleavage of RLQLKL ACPP (in words) [17]: did not inhibit
